Assay results published in ChEMBL document CHEMBL1926616, “Design, synthesis and biological evaluation of novel glycosylated diphyllin derivatives as topoisomerase II inhibitors” (Eur J Med Chem, 2012).
Activity calls are given as the source filed them. The calls are words filed in the database; no cut-off is given here.

Assays:
[1] = system: HCT-116; experiment: Cytotoxicity against human HCT116 cells after 72 hrs by sulforhodamine B and MTT assay; assay type: functional, cell-based; conditions: HCT-116, 72 h
Outline: (§1)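 Log-phase cells were plated overnight and exposed for 72 h to a 5-concentration gradient, in triplicate wells. SRB arm: 10% cold TCA fixation for 1 h at 4 °C, 4 mg/ml SRB in 1% acetic acid for 15 min, dye dissolved in 10 mM Tris-HCl, read at 520 nm. MTT arm: 5 mg/mL MTT for 4 h at 37 °C, SDS-isobutanol-HCl solubilisation for 12–20 h, read at 570 nm. IC50 by Logit method from at least 3 independent tests.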

[2] = system: MCF7; experiment: Cytotoxicity against human MCF7 cells after 72 hrs by sulforhodamine B and MTT assay; assay type: functional, cell-based; conditions: MCF7, 72 h; outline: as §1
[3] = system: KB; experiment: Cytotoxicity against human KB cells after 72 hrs by sulforhodamine B and MTT assay; assay type: functional, cell-based; outline: as §1
[4] = system: KB; experiment: Cytotoxicity against vincristine-selected multi drug-resistant human KB cells after 72 hrs by sulforhodamine B and MTT assay; assay type: functional, cell-based
Outline: (§2)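 Log-phase cells were seeded, preincubated (overnight for SRB, 24 h for MTT), then given a five-concentration gradient in triplicate wells for 72 h. For MTT, reagent was added for 4 h at 37 °C, solubilized in SDS-isobutanol-HCl for 12-20 h, and read at 570 nm. IC50 was derived by the Logit method from at least 3 independent tests.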

[5] = system: K562; experiment: Cytotoxicity against human K562 cells after 72 hrs by sulforhodamine B and MTT assay; assay type: functional, cell-based; conditions: K562, 72 h; outline: as §2
[6] = system: K562; experiment: Cytotoxicity against adriamycin-selected multi drug-resistant human K562 cells after 72 hrs by sulforhodamine B and MTT assay; assay type: functional, cell-based; conditions: K562, 72 h; outline: as §2
[7] = system: KB; experiment: Resistance index, ratio of IC50 for vincristine-selected multi drug-resistant human KB cells to IC50 for human KB cells; assay type: functional
Outline: (§3)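 Resistance factor is the IC50 in the resistant line divided by the IC50 in the parental line. Both IC50s come from 72 h SRB/MTT growth-inhibition assays, derived by the Logit method from at least 3 independent tests.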

[8] = system: K562; experiment: Resistance index, ratio of IC50 for adriamycin-selected multi drug-resistant human K562 cells to IC50 for human K562 cells; assay type: functional; outline: as §3
[9] = molecular target: DNA topoisomerase 2-alpha (Homo sapiens) (UniProt P11388); experiment: Inhibition of human topoisomerase 2-mediated decatenation of kinetoplast DNA at 100 uM after 15 mins by agarose gel electrophoresis
Outline: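 ATP-dependent kDNA decatenation by 1 unit Topo II in 50 mM Tris-HCl pH 7.7, 50 mM KCl, 5 mM MgCl2, 1 mM ATP, 0.5 mM DTT, 0.5 mM EDTA and BSA, run for 15 min at 37 °C. Stopped with 10% SDS, then run on 1% agarose in TAE at 4 V/cm for 1 h and stained with ethidium bromide.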

[10] = system: HL-60; experiment: Cell cycle arrest in human HL60 cells assessed as accumulation at G0/G1 phase at 1 uM after 24 hrs using propidium iodide stain by FACS-flow cytometry (reference value: 39%); assay type: functional
[11] = system: HL-60; experiment: Cell cycle arrest in human HL60 cells assessed as accumulation at G0/G1 phase at 10 uM after 24 hrs using propidium iodide stain by FACS-flow cytometry (reference value: 39%); assay type: functional
[12] = system: HL-60; experiment: Cell cycle arrest in human HL60 cells assessed as accumulation at S phase at 1 uM after 24 hrs using propidium iodide stain by FACS-flow cytometry (reference value: 38.4%); assay type: functional
[13] = system: HL-60; experiment: Cell cycle arrest in human HL60 cells assessed as accumulation at S phase at 10 uM after 24 hrs using propidium iodide stain by FACS-flow cytometry (reference value: 38.4%); assay type: functional
[14] = system: HL-60; experiment: Cell cycle arrest in human HL60 cells assessed as accumulation at G2/M phase at 1 uM after 24 hrs using propidium iodide stain by FACS-flow cytometry (reference value: 22.6%); assay type: functional
[15] = system: HL-60; experiment: Cell cycle arrest in human HL60 cells assessed as accumulation at G2/M phase at 10 uM after 24 hrs using propidium iodide stain by FACS-flow cytometry (reference value: 22.6%); assay type: functional
[16] = system: HL-60; experiment: Induction of apoptosis in human HL60 cells assessed as DNA fragmentation at 10 uM after 36 hrs by gel electrophoresis; assay type: functional, cell-based
Outline: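 HL-60 cells were seeded and exposed to compound for 36 h. Harvested cells were lysed with an equal volume of 1.2% SDS, and the fragmented DNA was extracted and resolved by gel electrophoresis.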

[17] = system: HCT-116; experiment: Cell cycle arrest in human HCT116 cells assessed as accumulation at G0/G1 phase at 1 to 10 uM after 24 hrs using propidium iodide stain by FACS-flow cytometry; assay type: functional, cell-based
[18] = system: HCT-116; experiment: Cell cycle arrest in human HCT116 cells assessed as accumulation at G2/M phase at 1 to 10 uM after 24 hrs using propidium iodide stain by FACS-flow cytometry; assay type: functional, cell-based
[19] = system: HL-60; experiment: Cell cycle arrest in human HL60 cells assessed as accumulation at G0/G1 phase at 1 to 10 uM using propidium iodide stain by FACS-flow cytometry; assay type: functional, cell-based; conditions: TDE = time-dependent effect
[20] = system: HL-60; experiment: Cell cycle arrest in human HL60 cells assessed as accumulation at G2/M phase at 1 to 10 uM using propidium iodide stain by FACS-flow cytometry; assay type: functional, cell-based; conditions: TDE = time-dependent effect
[21] = system: HL-60; experiment: Cell cycle arrest in human HL60 cells assessed as accumulation at G0/G1 phase after 24 hrs using propidium iodide stain by FACS-flow cytometry; assay type: functional, cell-based
[22] = system: HL-60; experiment: Cell cycle arrest in human HL60 cells assessed as accumulation at G2/M phase after 24 hrs using propidium iodide stain by FACS-flow cytometry; assay type: functional, cell-based
[23] = system: HCT-116; experiment: Cell cycle arrest in human HCT116 cells assessed as accumulation at G0/G1 phase at 1 to 10 uM using propidium iodide stain by FACS-flow cytometry; assay type: functional, cell-based; conditions: TDE = time-dependent effect
[24] = system: HCT-116; experiment: Cell cycle arrest in human HCT116 cells assessed as accumulation at G2/M phase at 1 to 10 uM using propidium iodide stain by FACS-flow cytometry; assay type: functional, cell-based; conditions: TDE = time-dependent effect
[25] = system: HCT-116; experiment: Cell cycle arrest in human HCT116 cells assessed as accumulation at G0/G1 phase after 24 hrs using propidium iodide stain by FACS-flow cytometry; assay type: functional, cell-based
[26] = system: HCT-116; experiment: Cell cycle arrest in human HCT116 cells assessed as accumulation at G2/M phase after 24 hrs using propidium iodide stain by FACS-flow cytometry; assay type: functional, cell-based

DNA topoisomerase 2-alpha (Homo sapiens), sequence (P11388 whole entry): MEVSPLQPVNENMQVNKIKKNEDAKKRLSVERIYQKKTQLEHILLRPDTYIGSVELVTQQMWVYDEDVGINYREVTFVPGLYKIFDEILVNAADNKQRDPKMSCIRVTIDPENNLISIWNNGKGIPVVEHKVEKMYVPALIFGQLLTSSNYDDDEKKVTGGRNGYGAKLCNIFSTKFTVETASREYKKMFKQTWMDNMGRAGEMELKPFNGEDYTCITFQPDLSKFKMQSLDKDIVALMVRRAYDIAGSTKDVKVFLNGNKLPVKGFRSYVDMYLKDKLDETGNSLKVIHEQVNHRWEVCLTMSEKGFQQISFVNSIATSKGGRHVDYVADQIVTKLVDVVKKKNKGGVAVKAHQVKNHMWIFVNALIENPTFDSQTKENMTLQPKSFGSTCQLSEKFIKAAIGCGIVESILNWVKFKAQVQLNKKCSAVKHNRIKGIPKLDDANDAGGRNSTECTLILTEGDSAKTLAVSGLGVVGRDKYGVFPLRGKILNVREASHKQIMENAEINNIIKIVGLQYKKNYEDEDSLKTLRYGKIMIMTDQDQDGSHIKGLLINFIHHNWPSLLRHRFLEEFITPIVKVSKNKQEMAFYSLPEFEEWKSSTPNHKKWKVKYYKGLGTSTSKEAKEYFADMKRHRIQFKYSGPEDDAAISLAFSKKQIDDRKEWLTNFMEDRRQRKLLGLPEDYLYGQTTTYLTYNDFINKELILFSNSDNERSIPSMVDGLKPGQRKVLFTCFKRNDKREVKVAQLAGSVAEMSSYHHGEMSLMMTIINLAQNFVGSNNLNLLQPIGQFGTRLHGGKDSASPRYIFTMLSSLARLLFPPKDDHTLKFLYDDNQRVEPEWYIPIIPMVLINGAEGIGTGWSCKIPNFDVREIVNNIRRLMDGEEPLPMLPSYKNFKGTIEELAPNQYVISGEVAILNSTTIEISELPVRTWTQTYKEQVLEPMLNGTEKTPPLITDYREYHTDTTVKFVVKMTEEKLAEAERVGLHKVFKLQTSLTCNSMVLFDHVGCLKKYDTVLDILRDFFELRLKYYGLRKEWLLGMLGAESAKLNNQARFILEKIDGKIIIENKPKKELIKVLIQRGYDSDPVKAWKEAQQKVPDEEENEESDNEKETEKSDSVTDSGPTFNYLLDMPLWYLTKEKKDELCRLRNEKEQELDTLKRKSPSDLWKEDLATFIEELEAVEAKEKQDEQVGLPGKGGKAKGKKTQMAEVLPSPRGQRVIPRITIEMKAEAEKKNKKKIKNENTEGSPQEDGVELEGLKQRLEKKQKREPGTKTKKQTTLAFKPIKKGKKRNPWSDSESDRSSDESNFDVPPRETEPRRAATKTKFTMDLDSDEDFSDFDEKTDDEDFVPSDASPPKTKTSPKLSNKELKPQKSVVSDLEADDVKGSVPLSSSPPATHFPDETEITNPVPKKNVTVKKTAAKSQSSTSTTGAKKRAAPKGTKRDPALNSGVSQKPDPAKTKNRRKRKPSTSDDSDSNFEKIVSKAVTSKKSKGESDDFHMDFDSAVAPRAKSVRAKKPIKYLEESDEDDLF

SMILES | IC50 [1] [nM] | IC50 [2] [nM] | IC50 [3] [nM] | IC50 [4] [nM] | IC50 [5] [nM] | IC50 [6] [nM] | Ratio IC50 [7] | Ratio IC50 [8] | inhibition [9] | Activity [10] [%] | Activity [11] [%] | Activity [12] [%] | Activity [13] [%] | Activity [14] [%] | Activity [15] [%] | Activity [16] | Activity [17] | Activity [18] | Activity [19] | Activity [20] | also measured
COc1cc2c(O[C@@H]3O[C@H](C)[C@@H](O)[C@H](O)[C@H]3O)c3c(c(-c4ccc5c(c4)OCO5)c2cc1OC)C(=O)OC3 [PATENTIFLORIN A] | 990 | 440 | 93 | 573 | 1430 | 16100 | 6.2 | 11.3 | inactive | 45.9 | 54.4 | 38 | 22.8 | 16.1 | 22.8 | Active | Active | Active | tde | tde | Activity [21]: Dose-dependent effect; Activity [22]: Dose-dependent effect; Activity [23]: tde; Activity [24]: tde; Activity [25]: Dose-dependent effect; Activity [26]: Dose-dependent effect
COc1cc2c(O[C@@H]3O[C@H](C)[C@@H](OC(C)=O)[C@H](OC(C)=O)[C@H]3OC(C)=O)c3c(c(-c4ccc5c(c4)OCO5)c2cc1OC)C(=O)OC3 | 270 | 380 | 440 | 1320 | 808 | 7660 | 3 | 9.5 | Active | 46.4 | 55 | 36.3 | 19.3 | 17.4 | 25.7 | Active | Active | Active | tde | tde | Activity [21]: Dose-dependent effect; Activity [22]: Dose-dependent effect; Activity [23]: tde; Activity [24]: tde; Activity [25]: Dose-dependent effect; Activity [26]: Dose-dependent effect
